Legend:
[1] = tested on: BM4-5 FEO (genotype 1b) replicon; experiment: Synergy of 1,25; type: cell-based, hepatitis C virus
Huh7.5.1 cells [2] = experiment: in vitro; type: cell-based; conditions: human, 120 h
in vitro = type: cell-based; conditions: human, CC50 μM (±S.D)
[3] = tested on: HCV infected Huh7.5.1 cells; experiment: RT-qPCR of selected genes in HCV infected cells; type: cell-based, human; conditions: 10 μM, over IFN-α treated cells (p=0.032)
How it was run: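 HCV-infected Huh7.5.1 cells were prepared as for the microarray and treated for 6 or 72 h with 1,25(OH)2D3 (4 or 10 µM) and IFN-α (1 or 10 IU/mL), alone or combined. Cultures were run in triplicate. RNA was reverse-transcribed and measured by TaqMan RT-qPCR in duplicate reactions, normalized to GAPDH. Fold change versus untreated infected culture was calculated by 2^-ΔΔCt. Means with 1 standard deviation were compared by Student t-test.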

HCV core protein = HCV core protein immunoblot in JC1-Luc2a electroporated Huh7.5.1 cells; type: cell-based, hepatitis C virus; conditions: 10 μM 1,25(OH)2D3, 10 IU/mL IFN-α, 72 hours, compared to untreated cells
How it was run: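 Huh7.5.1 cells electroporated with JC1-Luc2a were incubated for 72 h without drug, with 10 µM 1,25(OH)2D3, with 10 IU/mL IFN-α, or with both. Confluent plates were trypsinized, counted and lysed in equal RIPA volumes. Each condition was run in triplicate. Lysates were run on 12% Bis-Tris SDS-PAGE and transferred to nitrocellulose. Core (anti-core, epitope aa 7-50) and β-actin were detected with goat anti-mouse IgG, and band density was quantified.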

[4] = tested on: JC1-Luc2a (electroporation); experiment: JC1-Luc2a transfected; type: cell-based; conditions: Hepatitis C virus
Huh7.5.1 cells [5] = experiment: Microarray gene expression; type: cell-based, human
How it was run: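 Huh7.5.1 cells were JC1-Luc2a-transfected or mock-transfected, cultured 4 days, then plated. 1,25(OH)2D3 was added at staggered times to give 6, 12, 24, 72 or 120 h exposures, with RNA harvested at 120 h (day 9). Biotinylated cRNA (250 ng total RNA input; 750 ng hybridized) was run on HumanHT-12 v4 chips, 18-20 h at 58°C, with Cy3 detection. Data were LOESS-normalized and compared against uninfected untreated cells.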

JC1-Luc2a (infection) = experiment: JC1-Luc2a infectious virus luciferase assay; type: cell-based; conditions: Hepatitis C virus
HCV = conditions: ref 23 (Matsumura et al.); cited from earlier work
[6] = tested on: full-length genotype 1b replicon; conditions: ref 20 (Yano et al.); cited from earlier work
HCV genotype 1 patients = conditions: supplemented group, HCV genotype 1, PEG-IFN/RBV; controls 42%, P<0.001; cited from earlier work

C=C1/C(=C\C=C2/CCC[C@]3(C)[C@@H]([C@H](C)CCCC(C)(C)O)CC[C@@H]23)C[C@@H](O)C[C@@H]1O [1,25(OH)2D3, 1,25-dihydroxyvitamin D3]
EC50 ([1]; Hepatitis C virus, GETYPE1B, BM4-5, read-out: EC50 (used for synergy dosing)): 1 µM | CC50 (Huh7.5.1 cells [2]): 22.8 µM | CC50 at 72 h (in vitro): 17.3 µM | HIF1a mRNA expression, RT-qPCR [3]: up-regulation | HCV core protein expression by immunoblot (HCV core protein): Mild reduction | EC50 ([4]; 72 h): 2.92 µM | EC50 ([4]; 120 h): 2.95 µM | HIF1a expression (Huh7.5.1 cells [5]; HCV naïve cells): strongly up regulated | GPR37 expression (Huh7.5.1 cells [5]; progressive in vitro exposure): markedly up regulated | CCL20 gene expression (Huh7.5.1 cells [5]; shortly after treatment): higher gene expression | SLC30A10 expression (Huh7.5.1 cells [5]; uninfected and infected cells): increased | EC50 (JC1-Luc2a (infection); 72 h): 1.19 µM | EC50 (JC1-Luc2a (infection); 120 h): 1.07 µM

C=C1CC[C@H](O)C/C1=C/C=C1\CCC[C@]2(C)[C@@H]([C@H](C)CCCC(C)(C)O)CC[C@@H]12 [25(OH) D3]
Inhibition of HCV in culture (in words) (HCV): inhibited HCV in culture

C=C1CC[C@H](O)C/C1=C/C=C1\CCC[C@]2(C)[C@@H]([C@H](C)/C=C/[C@H](C)C(C)C)CC[C@@H]12 [Vitamin D2]
CC50 (Huh7.5.1 cells [2]): 41.9 µM | CC50 at 72 h (in vitro): 53.9 µM | EC50 ([4]; 72 h): 18.6 µM | EC50 ([4]; 120 h): 21.4 µM | EC50 (JC1-Luc2a (infection); 72 h): 5.72 µM | EC50 (JC1-Luc2a (infection); 120 h): 4.41 µM | EC50, inhibition of HCV RNA replication [6]: 1.6 mg/L

C=C1CC[C@H](O)C/C1=C/C=C1\CCC[C@]2(C)[C@@H]([C@H](C)CCCC(C)C)CC[C@@H]12 [Vitamin D3]
CC50 (Huh7.5.1 cells [2]): 54.9 µM | CC50 at 72 h (in vitro): 50.3 µM | EC50 ([4]; 72 h): 13 µM | EC50 ([4]; 120 h): 12.6 µM | EC50 (JC1-Luc2a (infection); 72 h): 3.44 µM | EC50 (JC1-Luc2a (infection); 120 h): 2.78 µM

C=C1CC[C@H](O)C/C1=C/C=C1\CCC[C@]2(C)[C@@H]([C@H](C)/C=C/[C@H](C)C(C)C)CC[C@@H]12 [vitamin D]
SVR rate (HCV genotype 1 patients): 86%

IFN-α
EC50 (used for synergy dosing) ([1]; BM4-5 FEO genotype 1b replicon): 1 IU/mL | HCV core protein expression by immunoblot (HCV core protein): Mild reduction

— publication PMC4651454 (Journal of virology & antiviral research, 2014)
